From PubChem BioAssay
Only some compounds are listed: those with a hit (about 0.72% of all), similar ones and a draw of the others.
hIAP inh = blocks human intestinal alkaline phosphatase. 0.12% of 330,000 active. purified IAP, CDP-Star luminescence, 30 min. inhibition, % at 10 µM;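 active means inhibition reaching a set limit with compound at 10 µM in the primary screen, cut at about 35% in these data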;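 further: plate controls were DMSO wells with enzyme for no effect and no-enzyme buffer wells for full effect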
Target sequence (P09923 whole entry, looked up): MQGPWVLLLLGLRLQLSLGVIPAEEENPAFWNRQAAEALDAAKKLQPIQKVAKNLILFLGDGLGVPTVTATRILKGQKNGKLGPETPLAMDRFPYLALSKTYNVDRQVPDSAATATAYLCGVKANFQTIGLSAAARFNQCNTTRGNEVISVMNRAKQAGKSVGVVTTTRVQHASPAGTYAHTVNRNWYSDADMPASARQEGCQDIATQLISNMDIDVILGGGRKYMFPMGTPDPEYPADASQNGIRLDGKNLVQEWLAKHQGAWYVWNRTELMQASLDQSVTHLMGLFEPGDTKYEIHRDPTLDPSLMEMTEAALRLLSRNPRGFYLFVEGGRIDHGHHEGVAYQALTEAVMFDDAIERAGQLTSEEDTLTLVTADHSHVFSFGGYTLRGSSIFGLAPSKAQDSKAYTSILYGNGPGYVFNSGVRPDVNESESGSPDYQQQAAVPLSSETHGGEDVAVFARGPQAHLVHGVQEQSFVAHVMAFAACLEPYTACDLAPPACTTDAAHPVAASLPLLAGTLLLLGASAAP
bIAP inhibitor = blocks bovine intestinal alkaline phosphatase activity. inhibition, % at 20 µM. 190,000 tested, under 10 active. purified bovine IAP, CDP-star luminescence, 30 min. AID 1019;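 active means over 50% inhibition of intestinal alkaline phosphatase at 20 µM in the single-dose screen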
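Assay system: bovine IAP enzyme; medium: DEA buffer 100 mM, pH 9.8, with MgCl2 1.0 mM, ZnCl2 0.02 mM; doses: 20 µM single dose; incubation: enzyme reaction for 30 min at room temperature; detection: CDP-star luminescence signal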
hIAP act = increases human intestinal alkaline phosphatase activity | P09923 | purified human IAP, CDP-Star luminescence, 30 min; stronger effect = higher value; 1 = vehicle-only enzyme, 0 = enzyme-free background | activation factor at 10 µM | 0.16% of 330,000 active | AID 2524;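 active means activation factor of the enzyme at least 2-fold when tested at 20 µM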
bIAP act = increases bovine intestinal alkaline phosphatase activity. purified bovine IAP, CDP-star luminescence, 30 min; stronger effect = higher value; fold of DMSO-control signal, blank-subtracted. activation factor at 20 µM. 0.17% of 200,000 active;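 active means activation factor of 2 or more at 20 µM, a signal rise over negative controls twice the positive control's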
mIAP activ = increases mouse intestinal alkaline phosphatase activity; muIAP, CDP-Star luminescence, 30 min; stronger effect = higher value; 1 = vehicle-only enzyme signal, 0 = enzyme-free wells; AID 2805; 0.24% of 330,000 active; activation factor at 10 µM;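 active means activation factor of at least 2 at 20 µM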
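System: Mouse IAP enzyme | Also added: CDP-Star substrate | Dosing: Compounds dispensed in DMSO | Schedule: 30 min enzyme-substrate-compound incubation at room temperature | Technique: Chemiluminescence readout | Control set: DMSO-only wells and no-enzyme negative control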
mIAP inh = mouse IAP inhibition | 0.2% of 330,000 active | inhibition, % at 10 µM | AID 2806 | purified mouse IAP, CDP-Star luminescence, 30 min;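 active means inhibition of at least 40% at 10 µM in the primary screen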;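 further: plate controls were DMSO with enzyme for no effect and no enzyme wells for full effect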
The depositor's hits bear a star; i = inactive; / = not tested or not shown.

SMILES	hIAP inh	bIAP inhibitor	hIAP act	bIAP act	mIAP activ	mIAP inh
CCn1c(C(O)c2cc(OC)c(OC)c(OC)c2)nc2ccccc21 (stereo not drawn)	-11	/	1.1	/	1.1	-6
CCn1c(C(O)c2ccc3c(c2)OCO3)nc2ccccc21 (stereo not drawn)	9	-154	0.91	2.5*	1	-2
S=C(NCc1cccnc1)Nc1cc(Cl)cc(Cl)c1	8	/	0.92	/	2.1*	-109
CC(NC(=O)Nc1ccc(Cl)cc1)C(c1cccs1)N1CCOCC1 (stereo not drawn)	-19	-20	1.2	1.2	2.4*	-137
CC(Cc1cccs1)NC(=O)Nc1cccc(Cl)c1 (stereo not drawn)	6	30	0.94	0.7	2.3*	-127
COc1ccc(C(=O)NC(C)C2CC3CCC2C3)c(OC)c1 (stereo not drawn)	0	/	1	/	1	-1
COc1ccc(C(CNC(=O)COc2cccc(C(F)(F)F)c2)N2CCCC2)cc1 (stereo not drawn)	10	/	0.91	/	0.97	3
Cc1onc(-c2ccccc2)c1C(=O)Nc1nnc(C(C)(C)C)s1	11	/	0.89	/	0.95	5
Cc1ccc(C)c(NC(=O)CN(C)C(=O)CC2OC(=O)c3ccccc32)c1 (stereo not drawn)	-16	/	1.2	/	0.99	1
O=C(Cc1cccs1)NCCSc1c(-c2ccc(Cl)cc2)[nH]c2ccccc12	10	-5	0.9	1.1	2.5*	-154
COC(=O)c1ccc(C(=O)NC2CCSc3ccccc32)cc1 (stereo not drawn)	3	/	0.97	/	0.92	8
COc1cccc(C(O)c2nc3ccccc3n2C(C)C)c1 (stereo not drawn)	-14	-105	1.1	2.1*	0.97	3
O=C(COc1ccc(Cl)cc1Br)NC(=O)NCc1ccccc1	11	i	0.89	6.5*	1	-5
Cc1ccccc1S(=O)(=O)Cc1ccc(C(=O)N2CCN(c3ccccc3F)CC2)o1	1	/	0.99	/	0.98	2
CCOc1ccc2[nH]c3c(NCCC(C)C)ncnc3c2c1	-61	/	1.6	/	2.2*	-122
COc1cc(NC(=S)NCCC(c2ccccc2)c2ccccc2)c(OC)cc1Cl	1	2	0.99	1	3.5*	-248
Cc1ccc(NC(=S)NC2CC3CCCC(C2)N3Cc2ccco2)cc1 (stereo not drawn)	-7	-11	1.1	1.1	1.5	-53
CSc1cccc(NC(=S)Nc2cc(C)ccc2C)c1	-2	/	1	/	1.3	-33
CCN(CC)CCCNC(=O)CNC(=S)N(CCCN1CCOCC1)Cc1cccs1	-14	-112	1.1	2.1*	1.1	-6
CCOC(=O)[C@H]1[C@H]2COc3ccccc3[C@@H]2N2C(=O)CNC(=O)[C@@]12C	-9	/	1.1	/	0.99	1
NS(=O)(=O)c1ccc(-c2ccc(/C=C3\C(=O)Nc4ccccc43)o2)cc1	16	/	0.84	/	0.89	11
Cc1cc(C)c(S(=O)(=O)Nc2ccc(O)c(Sc3ncn[nH]3)c2)c(C)c1	7	2	0.93	1	0.31	69*
Cc1ccc(-n2ncc3c(N4CCCC(C)C4)ncnc32)c(C)c1 (stereo not drawn)	-11	/	1.1	/	0.56	44*
O=C(C[C@@H]1C/C=C\CC[C@@H](Cc2ccc(F)cc2)C(=O)OC[C@@H](Cc2ccccc2)NC1=O)NCCO	10	/	0.9	/	0.96	4
O=C(Nc1ccc(Cl)cc1)NC1CCCCC1	-9	-9	1.1	1.1	1.2	-16
SMILES	hIAP inh	bIAP inhibitor	hIAP act	bIAP act	mIAP activ	mIAP inh
S=C(Nc1ccc(Cl)cc1)NC1CCCCC1	9	/	0.91	/	1.8	-81
C[C@H](CO)N1C[C@H](C)[C@@H](CN(C)C(=O)NC2CCCCC2)Oc2ccc(NC(=O)Cc3ccccc3)cc2C1=O	-4	/	1	/	1	-2
COc1ccccc1[C@H]1C(c2ccc(F)cc2)=NN(c2ccccc2)[C@@H]1CO	/	/	/	/	1.6	-56
COc1ccc(NC(=O)N(C)C[C@H]2Oc3ccc(NC(=O)NC4CCCCC4)cc3C(=O)N([C@H](C)CO)C[C@@H]2C)cc1	4	/	0.96	/	2.1*	-105
COc1ccccc1NC(=O)CN1CCN(C2c3ccccc3-c3ccccc32)CC1	-10	-96	1.1	2*	1.1	-9
Cc1ccc2c(C)c(C(=O)N3CCN(c4ncccn4)CC3)oc2c1C	-1	/	1	/	1.1	-7
Cn1cnnc1SCC(=O)N1CCC(Cc2ccccc2)CC1	-14	-140	1.1	2.4*	1.2	-20
Oc1ccc(-c2nc(-c3ccc(O)c(O)c3)cs2)cc1	38*	16	0.62	0.8	0.68	32
O=C(O)C1CCN(S(=O)(=O)Cc2ccccc2)CC1	10	/	0.9	/	0.96	4
O=C(O)c1ccc(NS(=O)(=O)c2ccc3c(c2)C2C=CCC2C(c2ccccc2F)N3)cc1 (stereo not drawn)	7	11	0.93	0.9	0.94	6
CCC(=O)Nc1cccc(C2=NN(c3ccccc3)C(c3ccc(OC)cc3)C2)c1 (stereo not drawn)	-39	/	1.4	/	2.7*	-173
CN(C)c1ccc(S(=O)(=O)NCC(=O)NCc2ccccc2)cc1[N+](=O)[O-]	11	/	0.89	/	0.97	3
O=c1ccc2c(-c3ccccc3)c3ccc(O)cc3oc-2c1	14	/	0.86	/	0.81	19
CCCCCCCCCCCCCCCCn1cc[n+](CC(C)=O)c1	/	-417	/	5.2*	/	/
Cc1ccc(NC2=NC3(CCCCC3)N=C(N)N2)c(C)c1	-49	-272	1.5	3.7*	1.1	-14
COC(=O)c1ccc(N2CCOCC2)c(NC(=O)Nc2cccc(OC)c2)c1	0	-1	1	1	1.2	-23
Cc1oc(-c2ccc3ccccc3c2)nc1CN(C)C(C)c1ccncn1 (stereo not drawn)	12	10	0.88	0.9	0.95	5
O=C(Nc1cccc(C(F)(F)F)c1)Nc1ccc(N2CCCC2)c(S(=O)(=O)Nc2ccccc2Cl)c1	-12	30	1.1	0.7	2.1*	-110
Oc1cc(O)cc(/C=C/c2ccc(O)c(O)c2)c1	6	/	0.94	/	0.22	78*
CCC(NC(=O)Nc1cc(OC)c(OC)c(OC)c1)(C(F)(F)F)C(F)(F)F	6	-12	0.94	1.1	2.1*	-110
